The values that follow come from ChEMBL document CHEMBL4725448, “Substituted Azabicyclo[2.2.1]heptanes as Selective Orexin-1 Antagonists: Discovery of JNJ-54717793” (ACS Med Chem Lett, 2020).

A word on the logD: it is lipophilicity at a set pH, counting ionised and neutral species. A lower logD goes with a more hydrophilic compound. Broadly, the Ki is a measure of affinity in units of concentration, obtained from inhibition or displacement. A lower Ki goes with a stronger hold on the target. By fraction unbound is commonly meant free concentration divided by total concentration. One may read the Papp A→B as the apparent permeability from the apical to the basolateral side of a cell layer. A lower Papp A→B goes with poor permeation. The Cmax is the maximum level reached in the sampled fluid or tissue. By AUC is commonly meant the area under the concentration-time curve, a measure of exposure. The CLint scaled is the capacity of the preparation to metabolise the compound, expressed as a volume cleared per time. The low end stands for slow turnover, the high end for rapid turnover.

In data set [1] the target is T1, PXR (NR1I2) (Homo sapiens, UniProt O75469).
T1 sequence (O75469 whole entry): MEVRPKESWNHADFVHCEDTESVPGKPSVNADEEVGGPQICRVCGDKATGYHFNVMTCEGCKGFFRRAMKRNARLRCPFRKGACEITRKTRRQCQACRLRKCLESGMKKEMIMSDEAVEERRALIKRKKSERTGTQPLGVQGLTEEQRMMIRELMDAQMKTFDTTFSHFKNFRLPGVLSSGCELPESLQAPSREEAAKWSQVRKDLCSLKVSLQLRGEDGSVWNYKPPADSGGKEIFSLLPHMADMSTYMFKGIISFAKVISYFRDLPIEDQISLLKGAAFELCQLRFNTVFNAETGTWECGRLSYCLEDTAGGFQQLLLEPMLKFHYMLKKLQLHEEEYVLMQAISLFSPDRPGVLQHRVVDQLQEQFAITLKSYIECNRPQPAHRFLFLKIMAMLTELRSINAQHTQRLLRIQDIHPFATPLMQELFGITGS
Kind of data set: Induction of human PXR at 10 uM relative to control. In kind it is ADME. Particulars: read-out: Activity. In a few lines:
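Human PXR activation as an indirect measure of CYP3A4 induction, at 10 μM, expressed as % of rifampicin control activation.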

Data set [2] in a line: Lipophilicity, logD of the compound at pH 7.4. Format: physicochemical. Particulars: buffer.
Data set [3] concerns the target T2, Orexin/Hypocretin receptor type 1 (Homo sapiens, UniProt O43613).
T2 sequence (O43613 whole entry): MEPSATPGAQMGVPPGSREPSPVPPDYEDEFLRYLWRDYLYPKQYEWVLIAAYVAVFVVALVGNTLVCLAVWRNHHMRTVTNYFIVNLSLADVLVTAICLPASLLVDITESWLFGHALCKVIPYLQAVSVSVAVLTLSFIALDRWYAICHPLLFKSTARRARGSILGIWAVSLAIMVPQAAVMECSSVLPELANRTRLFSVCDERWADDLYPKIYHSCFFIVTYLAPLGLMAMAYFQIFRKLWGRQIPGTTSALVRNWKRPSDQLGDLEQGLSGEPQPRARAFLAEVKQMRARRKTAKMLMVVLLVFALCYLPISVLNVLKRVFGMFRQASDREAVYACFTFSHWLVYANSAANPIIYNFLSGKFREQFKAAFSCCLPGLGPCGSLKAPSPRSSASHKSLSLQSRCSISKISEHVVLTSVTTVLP
Kind of data set: Binding affinity to human […].

A short description of data set [4]: Ex vivo receptor occupancy at OX1R in Sprague-Dawley rat brain tenia tecta using [3H]SB-674042 labelling at 10 mg/kg, po measured after 2 hrs by autoradiography. In kind it is functional. In a few lines: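 Rats received a single oral dose, and OX1R occupancy was measured by ex vivo binding autoradiography in brain tenia tecta sections at 0.5, 2 and 6 h after dosing. Occupancy is expressed as percent. Brain and plasma drug levels (ng/mL) were also sampled at the 0.5 h time point.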

Data set [5] can be described thus: Protein binding in human plasma assessed as free fraction. In kind it is ADME, cell-free.
A short description of data set [6]: Permeability across apical to basolateral side in MDCK cells. In kind it is ADME, cell-based, Canis lupus familiaris. Particulars: dog.
The nature of data set [7]: Cmax in rat at 1 mg/kg, iv and 5 mg/kg, po. In kind it is ADME, organism-based. Also noted: dose 5 mg/kg. Particulars: in vivo.
A short description of data set [8]: Clearance in primate. Format: ADME. Conditions: primates.
The nature of data set [9]: Cmax in primate. In kind it is ADME. Particulars: primates.
Data set [10] is described as follows: AUC (0 to 24 hrs) in mouse assessed as NOAEL at 200 mg/kg/day, po administered as repeated dose for 13 days. Format: ADME, organism-based. Details: route oral, dose 200 mg/kg/day, time 13 day. Conditions: in vivo.
The nature of data set [11]: Drug concentration in Sprague-Dawley rat brain at 10 mg/kg, po after 0.5 hrs by LC-MS/MS analysis. In kind it is ADME, organism-based. Conditions: read-out: Ct. In a few lines: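 Brain and plasma levels (ng/mL) sampled 0.5 h after oral dosing at 10 or 30 mg/kg, alongside the ex vivo tenia tecta occupancy study.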
Data set [12] is described as follows: Cmax in human at 50 mg/day. In kind it is ADME. Also noted: dose 50 mg.
Data set [13] in a line: […] clearance in rat at 1 mg/kg, iv and 5 mg/kg, po. In kind it is ADME, organism-based. Particulars: in vivo.
Data set [14] in a line: […] clearance in nonhuman primate. In kind it is ADME. Conditions: primates.
Data set [15] can be described thus: Cmax in rat assessed as NOAEL at 200 mg/kg/day, po measured after immediately administered. Format: ADME, organism-based. Details: route oral, dose 200 mg/kg/day, time 13 day. Particulars: in vivo.
The nature of data set [16]: Cmax in mouse assessed as NOAEL at 200 mg/kg/day, po measured after immediately administered. Format: ADME, organism-based. Details: route oral, time 13 day, dose 200 mg/kg/day. Particulars: in vivo.

Each structure is given as a SMILES string.

Turning to `O=C(c1cccc(F)c1-c1ncccn1)N1[C@@H]2CC[C@H]1[C@H](Nc1cnc(C(F)(F)F)cn1)C2`, in data set [1], the activity at 10 µM was 29%. This compound displayed a logD in [2] of 2.18. The same compound displayed an inhibition constant (Ki) in data set [3] of 16 nM. Further, in data set [4], the Activity came to 41%. For the same compound, in data set [5], the fraction unbound is 0.2. In data set [6], this compound displayed a Papp A→B of 1.95 ×10⁻⁶ cm/s. The Cmax in data set [7] stood at 1370 ng/mL; in [9] it was 349 ng/mL; in data set [12], 537 ng/mL; in data set [15] it was 30900 ng/mL; in data set [16], 32900 ng/mL. Further, the clearance in data set [8] was 14 mL/min/kg; in data set [13], 17 mL/min/kg. The AUC at 312 h in data set [10] turned out to be 84100 ng·h/mL. Also, the concentration at 0.5 h in data set [11] was 188 ng/mL. In addition, the CLint scaled in data set [14] amounted to 13 mL/min/kg.
